The results in this text go back to publication PMC9056854 (RSC Advances, 2020).

A short description of the data set: Thermal denaturation study. The data set is classed as physicochemical. Particulars: 3 μM duplex, 10 mM sodium phosphate (pH 7.0), 100 mM NaCl; relative to siRNA 1. An outline of the steps:
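UV melting of duplexes at 3 μM in 10 mM sodium phosphate (pH 7.0) with 100 mM NaCl, heated at 0.5 °C min−1. ΔTm is the Tm of the peptide-conjugated duplex minus the Tm of the unmodified duplex.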

As to “5′-GGCCUUUCACUACUCCUACTTR^E-R8A7-3′ [siRNA 3]”, the “ΔTm [Tm(siRNAmod) − Tm(siRNAunmod)]” value was “+0.5 °C”.

For the substance “5′-GGCCUUUCACUACUCCUACTTR^E-R8G7-3′ [siRNA 2]”, the “ΔTm [Tm(siRNAmod) − Tm(siRNAunmod)]” value was “+0.9 °C”.
